How the values were obtained:
[1] = target: hERG (KCNH2) (Homo sapiens, UniProt Q12809); assay: Inhibition of human ERG at 10 uM incubated for 2 hrs by fluorescence polarisation assay relative to control
[2] = target: Aurora kinase B (Homo sapiens, UniProt Q96GD4); assay: Inhibition of recombinant full-length human aurora B kinase expressed in baculovirus system at 10 uM using MBP as substrate incubated for 45 mins by ADP-glo kinase assay; settings: probe MBP
In short: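 Aurora B activity measured as ADP formation via coupled luciferase ADP-Glo luminescence; single-point at 10 μM, triplicate.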

[3] = tested on: Trypanosoma brucei; assay: Antitrypanosomal activity against Trypanosoma brucei Lister 427 bloodstream form at 10 uM after 72 hrs by resazurin dye-based assay relative to control; type: functional
[4] = tested on: Trypanosoma brucei; assay: Antitrypanosomal activity against Trypanosoma brucei Lister 427 bloodstream form after 72 hrs by resazurin dye-based assay; type: functional, organism-based; settings: Lister 427, 72 h
[5] = Cytotoxicity against human U2OS cells assessed as viable cells at 50 uM after 72 hrs by MTT assay relative to control; type: cell-based; settings: read-out: Activity
[6] = target: CYP3A4 (Homo sapiens, UniProt P08684); assay: Inhibition of human microsomal CYP3A4 expressed in baculovirus infected BTI-TN-5B1-4 cells at 10 uM incubated for 30 mins by luciferase assay relative to control; type: ADME
In short: (§1)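 CYP1A2, 2C9, 2C19, 2D6 and 3A4 in microsomes from baculovirus-infected insect cells, each with a P450-Glo luminogenic substrate. Inhibition read as loss of light; single-point at 10 μM, triplicate.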

[7] = tested on: Trypanosoma cruzi; assay: Antitrypanosomal activity against Trypanosoma cruzi amastigote form infected in human U2OS cells assessed as parasite growth inhibition at 50 uM after 72 hrs relative to control; type: functional; settings: read-out: GI
In short: (§2)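 U2OS monolayers grown for 24 h, then infected with tissue-derived trypomastigotes of T. cruzi Y strain. Compounds were added 24 h after infection at 50 μM (single-point) or in dose-response, with 72 h exposure. Plates were fixed, stained and analysed by high-content imaging; activity was normalized to infected and non-infected controls. Means of at least two experiments; benznidazole as reference.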

[8] = Cytotoxicity against human A549 cells assessed as growth inhibition at 10 uM after 48 hrs by CellTiter-Glo assay relative to control; values are per cent of control; settings: A549 cells
[9] = tested on: Trypanosoma brucei; assay: Potentiation of methotrexate-induced antitrypanosomal activity against Trypanosoma brucei Lister 427 bloodstream form at 10 uM after 72 hrs by resazurin dye-based assay; type: functional
[10] = Selectivity index, ratio of CC50 for human A549 cells to EC50 for Trypanosoma brucei Lister 427 bloodstream form; type: toxicity; settings: read-out: Ratio CC50/EC50
In short: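 Selectivity index = CC50 in the human host or cytotoxicity cell line divided by parasite EC50.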

[11] = tested on: Trypanosoma brucei; assay: Potentiation of methotrexate-induced antitrypanosomal activity against Trypanosoma brucei Lister 427 bloodstream form assessed as dose reduction index for methotrexate at EC50 after 72 hrs by resazurin dye-based assay; type: functional
[12] = Cytotoxicity against human WI38 cells assessed as growth inhibition at 10 uM after 48 hrs by CellTiter-Glo assay relative to control; values are per cent of control; settings: WI38 cells
[13] = target: CYP2D6 (Homo sapiens, UniProt P10635); assay: Inhibition of human microsomal CYP2D6 expressed in baculovirus infected BTI-TN-5B1-4 cells at 10 uM incubated for 30 mins by luciferase assay relative to control; type: ADME; in short: as §1
[14] = Cytotoxicity against human THP1 cells assessed as viable cells at 100 uM after 72 hrs by MTT assay relative to control; type: cell-based, THP-1; settings: read-out: Activity
In short: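 THP-1-derived macrophages exposed to compounds for 72 h, tested at 100 μM or in dose-response; viability read by MTT colorimetric assay.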

[15] = target: CYP2C9 (Homo sapiens, UniProt P11712); assay: Inhibition of human microsomal CYP2C9 expressed in baculovirus infected BTI-TN-5B1-4 cells at 10 uM incubated for 30 mins by luciferase assay relative to control; type: ADME; in short: as §1
[16] = target: T1, Pteridine reductase 1 (Leishmania major) (UniProt Q01782); assay: Inhibition of Leishmania major PTR1 at 50 uM using H2B as substrate in presence of NADPH by photometric analysis relative to control
T1 sequence (whole entry): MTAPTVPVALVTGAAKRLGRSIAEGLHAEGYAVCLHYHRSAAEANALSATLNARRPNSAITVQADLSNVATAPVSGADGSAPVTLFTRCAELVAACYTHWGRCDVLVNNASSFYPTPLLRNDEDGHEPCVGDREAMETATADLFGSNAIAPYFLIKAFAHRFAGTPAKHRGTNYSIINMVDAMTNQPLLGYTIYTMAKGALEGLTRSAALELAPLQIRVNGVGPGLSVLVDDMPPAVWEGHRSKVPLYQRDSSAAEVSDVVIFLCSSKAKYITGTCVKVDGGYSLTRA

[17] = tested on: Trypanosoma brucei; assay: Antitrypanosomal activity against Trypanosoma brucei Lister 427 bloodstream form assessed as parasite growth inhibition at 50 uM after 72 hrs by SYBR Green assay relative to control; type: functional; settings: Lister 427, 72 h, read-out: GI
[18] = tested on: Trypanosoma brucei; assay: Potentiation of methotrexate-induced antitrypanosomal activity against Trypanosoma brucei Lister 427 bloodstream form assessed as combination index at EC50 after 72 hrs by resazurin dye-based assay; type: functional
[19] = Cytotoxicity against human 786-O cells assessed as inhibition of mitochondrial viability at 10 uM after 6 hrs by CMXRos staining based assay relative to control; type: cell-based, 786-0; settings: read-out: INH
In short: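 Mitochondrial toxicity monitored by MitoTracker Red CMXRos uptake and high-content imaging; compound at 10 μM, triplicate.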

[20] = tested on: Trypanosoma cruzi; assay: Antitrypanosomal activity against Trypanosoma cruzi amastigote form infected in human U2OS cells assessed as parasite growth inhibition after 72 hrs; type: functional, organism-based; in short: as §2
[21] = tested on: Trypanosoma brucei; assay: Antitrypanosomal activity against Trypanosoma brucei Lister 427 bloodstream form after 72 hrs by SYBR Green assay; type: functional, organism-based; settings: Lister 427, 72 h
[22] = target: T2, CYP1A2 (Homo sapiens, UniProt P05177); assay: Inhibition of human microsomal CYP1A2 expressed in baculovirus infected BTI-TN-5B1-4 cells at 10 uM incubated for 30 mins by luciferase assay relative to control; type: ADME; in short: as §1
T2 sequence (P05177 whole entry): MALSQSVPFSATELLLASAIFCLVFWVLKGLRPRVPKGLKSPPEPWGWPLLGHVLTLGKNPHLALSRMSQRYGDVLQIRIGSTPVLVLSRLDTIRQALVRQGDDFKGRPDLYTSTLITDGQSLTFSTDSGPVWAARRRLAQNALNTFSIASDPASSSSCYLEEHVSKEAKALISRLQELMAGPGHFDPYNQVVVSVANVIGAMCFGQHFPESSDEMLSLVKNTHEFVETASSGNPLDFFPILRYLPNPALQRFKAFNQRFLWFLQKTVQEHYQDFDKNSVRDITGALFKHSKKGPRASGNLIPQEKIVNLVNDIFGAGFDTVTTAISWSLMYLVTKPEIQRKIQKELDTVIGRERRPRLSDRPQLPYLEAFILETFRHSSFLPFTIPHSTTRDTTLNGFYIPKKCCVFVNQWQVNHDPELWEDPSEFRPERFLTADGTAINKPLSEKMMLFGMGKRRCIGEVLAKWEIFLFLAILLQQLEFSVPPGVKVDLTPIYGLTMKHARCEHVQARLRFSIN

Chain of CYP2D6 (P10635 whole entry): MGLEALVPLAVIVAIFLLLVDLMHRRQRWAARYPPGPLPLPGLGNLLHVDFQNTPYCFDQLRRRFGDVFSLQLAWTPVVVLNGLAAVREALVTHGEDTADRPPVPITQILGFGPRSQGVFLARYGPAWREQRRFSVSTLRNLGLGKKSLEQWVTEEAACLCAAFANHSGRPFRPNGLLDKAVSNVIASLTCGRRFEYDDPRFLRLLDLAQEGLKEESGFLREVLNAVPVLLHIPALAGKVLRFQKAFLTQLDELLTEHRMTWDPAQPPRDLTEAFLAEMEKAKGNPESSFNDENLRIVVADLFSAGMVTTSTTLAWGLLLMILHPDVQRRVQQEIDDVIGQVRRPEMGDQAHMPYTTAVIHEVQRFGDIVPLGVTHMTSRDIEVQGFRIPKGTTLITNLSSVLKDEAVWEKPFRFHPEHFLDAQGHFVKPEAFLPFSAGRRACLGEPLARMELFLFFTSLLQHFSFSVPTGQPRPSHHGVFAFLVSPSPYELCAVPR
Chain of CYP2C9 (P11712 whole entry): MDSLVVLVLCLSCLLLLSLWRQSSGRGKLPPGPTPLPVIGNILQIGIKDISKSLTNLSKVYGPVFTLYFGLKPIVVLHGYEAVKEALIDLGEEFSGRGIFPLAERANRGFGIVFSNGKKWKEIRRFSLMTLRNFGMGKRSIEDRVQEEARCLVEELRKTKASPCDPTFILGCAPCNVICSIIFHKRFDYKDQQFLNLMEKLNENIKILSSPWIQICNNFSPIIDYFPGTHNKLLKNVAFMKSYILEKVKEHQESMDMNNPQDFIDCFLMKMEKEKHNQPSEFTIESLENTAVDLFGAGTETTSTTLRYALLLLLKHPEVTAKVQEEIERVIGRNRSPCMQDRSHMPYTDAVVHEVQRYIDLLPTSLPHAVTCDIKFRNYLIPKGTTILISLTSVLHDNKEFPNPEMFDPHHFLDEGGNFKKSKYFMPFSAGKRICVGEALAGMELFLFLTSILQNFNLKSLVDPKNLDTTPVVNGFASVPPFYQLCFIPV
Chain of Aurora kinase B (Q96GD4 whole entry): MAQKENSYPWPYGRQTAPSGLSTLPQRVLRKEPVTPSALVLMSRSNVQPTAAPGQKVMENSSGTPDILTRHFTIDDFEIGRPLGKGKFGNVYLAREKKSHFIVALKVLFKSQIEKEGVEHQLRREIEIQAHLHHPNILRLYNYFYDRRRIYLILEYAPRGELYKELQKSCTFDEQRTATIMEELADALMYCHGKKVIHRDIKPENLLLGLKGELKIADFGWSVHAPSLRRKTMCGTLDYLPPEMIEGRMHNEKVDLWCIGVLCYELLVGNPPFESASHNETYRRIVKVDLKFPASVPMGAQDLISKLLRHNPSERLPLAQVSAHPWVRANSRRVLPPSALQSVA
Chain of CYP3A4 (P08684 whole entry): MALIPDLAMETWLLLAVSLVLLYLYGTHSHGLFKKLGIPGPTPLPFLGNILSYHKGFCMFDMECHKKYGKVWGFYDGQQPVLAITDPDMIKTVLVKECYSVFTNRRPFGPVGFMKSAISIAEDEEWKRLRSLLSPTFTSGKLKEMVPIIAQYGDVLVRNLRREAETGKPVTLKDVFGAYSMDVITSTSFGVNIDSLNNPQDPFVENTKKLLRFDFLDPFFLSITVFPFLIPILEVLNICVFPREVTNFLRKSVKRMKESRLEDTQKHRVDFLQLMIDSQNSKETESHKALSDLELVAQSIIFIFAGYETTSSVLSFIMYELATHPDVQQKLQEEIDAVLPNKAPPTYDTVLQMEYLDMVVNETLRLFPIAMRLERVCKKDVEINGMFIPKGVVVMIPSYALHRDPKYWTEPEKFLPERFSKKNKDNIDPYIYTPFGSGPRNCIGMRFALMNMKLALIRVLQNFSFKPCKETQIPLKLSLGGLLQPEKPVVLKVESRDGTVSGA
Chain of hERG (KCNH2) (Q12809 whole entry): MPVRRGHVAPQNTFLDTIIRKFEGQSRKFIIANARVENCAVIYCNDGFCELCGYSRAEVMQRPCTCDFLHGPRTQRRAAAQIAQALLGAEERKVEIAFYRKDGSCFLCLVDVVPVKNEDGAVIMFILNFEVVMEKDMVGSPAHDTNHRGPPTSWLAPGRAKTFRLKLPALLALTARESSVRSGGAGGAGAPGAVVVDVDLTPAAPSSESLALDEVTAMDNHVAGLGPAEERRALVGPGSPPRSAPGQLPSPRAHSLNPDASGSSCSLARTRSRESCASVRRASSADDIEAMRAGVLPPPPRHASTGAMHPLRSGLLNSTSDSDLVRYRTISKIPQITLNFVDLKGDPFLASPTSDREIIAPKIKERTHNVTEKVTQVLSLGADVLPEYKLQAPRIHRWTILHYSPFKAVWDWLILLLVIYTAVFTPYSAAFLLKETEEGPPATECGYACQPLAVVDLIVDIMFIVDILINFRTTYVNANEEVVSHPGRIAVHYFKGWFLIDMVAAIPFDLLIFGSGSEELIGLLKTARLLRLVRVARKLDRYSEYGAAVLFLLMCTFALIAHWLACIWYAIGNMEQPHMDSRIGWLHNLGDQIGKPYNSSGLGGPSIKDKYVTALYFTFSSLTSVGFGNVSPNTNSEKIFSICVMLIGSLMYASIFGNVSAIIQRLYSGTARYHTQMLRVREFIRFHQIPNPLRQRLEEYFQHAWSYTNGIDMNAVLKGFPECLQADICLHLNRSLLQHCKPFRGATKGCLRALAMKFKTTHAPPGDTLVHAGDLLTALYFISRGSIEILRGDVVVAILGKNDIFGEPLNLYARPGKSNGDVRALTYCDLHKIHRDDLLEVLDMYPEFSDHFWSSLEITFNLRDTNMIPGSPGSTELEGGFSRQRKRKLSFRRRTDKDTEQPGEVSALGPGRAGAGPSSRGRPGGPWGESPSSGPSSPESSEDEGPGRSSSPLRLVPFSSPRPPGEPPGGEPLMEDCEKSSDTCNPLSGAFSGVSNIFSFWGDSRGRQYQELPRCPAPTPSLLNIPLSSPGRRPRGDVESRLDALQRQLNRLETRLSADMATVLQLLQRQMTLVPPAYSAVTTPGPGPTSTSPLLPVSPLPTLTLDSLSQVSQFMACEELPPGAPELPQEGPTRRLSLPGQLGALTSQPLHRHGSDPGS

Structure (SMILES): NC(=S)N/N=C/c1ccc(OCc2ccc(Cl)c(Cl)c2)cc1
- inhibition at 2 h, 10 µM [1]: 2.4%
- inhibition at 0.75 h, 10 µM [2]: -6.24%
- Activity [3]: 99.83%
- EC50 [4]: 0.44 µM
- viability at 72 h, 50 µM [5]: 65.5%
- inhibition at 0.5 h, 10 µM [6]: 10.6%
- inhibition of growth at 50 µM [7]: 80.5%
- cell growth (% of control) at 48 h, 10 µM [8]: 72.5%
- PF [9]: 0.8
- selectivity ratio [10]: 8
- Activity [11]: 6.56
- cell growth (% of control) at 48 h, 10 µM [12]: 89.4%
- inhibition at 0.5 h, 10 µM [13]: 39.3%
- viability at 72 h, 100 µM [14]: 38.8%
- inhibition at 0.5 h, 10 µM [15]: 18.9%
- inhibition [16]: 0.59%
- inhibition of growth at 50 µM [17]: 100%
- CI [18]: 0.41
- cytotoxicity at 6 h, 10 µM [19]: 23.4%
- EC50 [20]: 1.31 µM
- EC50 [21]: 2.31 µM
- inhibition at 0.5 h, 10 µM [22]: 26.8%

Structure (SMILES): COc1ccc(-c2cccc(/C=N/NC(N)=S)c2)cc1OC
- inhibition at 2 h, 10 µM [1]: 22.4%
- inhibition at 0.75 h, 10 µM [2]: -2.55%
- Activity [3]: 98.83%
- EC50 [4]: 4.72 µM
- viability at 72 h, 50 µM [5]: 26.7%
- inhibition at 0.5 h, 10 µM [6]: -2.53%
- inhibition of growth at 50 µM [7]: 82.4%
- cell growth (% of control) at 48 h, 10 µM [8]: 90.5%
- PF [9]: 0.81
- selectivity ratio [10]: 7
- Activity [11]: 6.36
- cell growth (% of control) at 48 h, 10 µM [12]: 106%
- inhibition at 0.5 h, 10 µM [13]: 29.2%
- viability at 72 h, 100 µM [14]: 40.9%
- inhibition at 0.5 h, 10 µM [15]: 56.8%
- inhibition [16]: 4.76%
- inhibition of growth at 50 µM [17]: 93.9%
- CI [18]: 0.28
- cytotoxicity at 6 h, 10 µM [19]: -13.1%
- EC50 [20]: 29.5 µM
- EC50 [21]: 7.45 µM
- inhibition at 0.5 h, 10 µM [22]: 64.7%
